Tests used:
Jejunum [1] = test: Intracellular drug level in Wistar rat jejunum treated with Temocaprilat at 100 uM at pH 6.4 by in-situ single-pass perfusion method; format: ADME, tissue-based; conditions: in vivo
[2] = Ratio of Vmax to Km for drug hydrolysis in Wistar rat duodenal S9 fraction assessed per mg protein; format: ADME, Duodenum
Outline: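 Duodenal or jejunal mucosal S9 (9000 g supernatant) in 50 mM HEPES pH 7.4, pre-incubated 5 min at 37°C. Substrate added at 10–500 µM final in 1% DMSO and incubated 20 min; stopped with acetonitrile. Temocaprilat formation measured by HPLC. Km and Vmax from nonlinear Michaelis–Menten fit; intrinsic clearance as Vmax/Km; mean ± S.D.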

[3] = Drug hydrolysis in perfused Wistar rat jejunal S9 fraction at 500 uM assessed per mg protein in presence of 400 uM CES inhibitor BNPP; format: ADME, Jejunum; conditions: s9, 500 µM
Outline: (§1)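 Jejunal mucosal homogenate or S9 (HEPES pH 7.4/KCl) taken from intact jejunum, or after 40 min perfusion with or without 400 µM BNPP. Protein at 400 µg/ml incubated at 37°C with 500 µM drug. Added BNPP (100 or 1000 µM) pre-incubated 5 min. Temocaprilat formed measured by HPLC and given as nmol/min/mg protein and % of control. Mean ± S.D., n = 4.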

Jejunum [4] = test: Intracellular drug level in Wistar rat jejunum assessed as temocaprilat level pre-perfused with 400 uM CES inhibitor BNPP at 100 uM at pH 5.4 by in-situ single-pass perfusion method; format: ADME, tissue-based; conditions: in vivo, pH 5.4, 100 µM
Outline: (§2)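 Same in situ jejunal single-pass perfusion, with carboxylesterase blocked by pre-perfusing the lumen with 400 µM BNPP for 40 min. Then 100 µM drug in luminal phosphate buffer (pH 5.4 or 6.4) at 0.2 ml/min. Vascular Krebs–Henseleit (pH 7.4) at 2.5 ml/min. Luminal, vascular and tissue levels measured by HPLC. Rates are luminal disappearance and appearance in lumen or mesenteric vein. Mean ± S.D., n = 3.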

Jejunum [5] = test: Drug hydrolysis in intact Wistar rat jejunum mucosal homogenate at 500 uM assessed per mg protein in presence of 100 uM CES inhibitor BNPP; format: ADME, tissue-based; conditions: tissue homogenate; outline: as §1
Jejunum [6] = test: Drug uptake in Wistar rat jejunum pre-perfused with 400 uM CES inhibitor BNPP assessed as rate of temocaprilat appearance at 100 uM at pH 5.4 by in-situ single-pass perfusion method; format: ADME, tissue-based; conditions: in vivo, pH 5.4, 100 µM; outline: as §2
Jejunum [7] = test: Apparent hydrolytic clearance in Wistar rat jejunum pre-perfused with 400 uM CES inhibitor BNPP at 100 uM at pH 5.4 by in-situ single-pass perfusion method; format: ADME, tissue-based; conditions: in vivo, pH 5.4, 100 µM; outline: as §2
Jejunum [8] = test: Apparent absorption clearance in Wistar rat jejunum pre-perfused with 400 uM CES inhibitor BNPP at 100 uM at pH 6.4 by in-situ single-pass perfusion method; format: ADME; conditions: in vivo, pH 6.4, 100 µM; outline: as §2
Jejunum [9] = test: Drug uptake in Wistar rat jejunum pre-perfused with 400 uM CES inhibitor BNPP assessed as rate of drug appearance at 100 uM at pH 5.4 by in-situ single-pass perfusion method; format: ADME, tissue-based; conditions: in vivo, pH 5.4, 100 µM; outline: as §2
[10] = Permeability in Wistar rat jejunum at 100 uM at pH 7.4 by in-situ single-pass perfusion method; format: ADME, tissue-based; conditions: other: in-situ single-pass perfusion of the jejunum, read-out: Peff (converted)
Outline: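 Rats fasted 18–24 h and anesthetized with intraperitoneal pentobarbital. Jejunal loop perfused at 0.2 ml/min with phosphate buffer (pH 5.4, 6.4 or 7.4) containing 100 μM drug and FD-4 (0.1 mg/ml). Vascular perfusate was Krebs–Henseleit bicarbonate buffer (pH 7.4) at 2.5 ml/min, segment kept at 37°C. Drug and metabolite measured by HPLC (UV 258 nm). Peff normalized to 10 cm intestine; mean ± S.D., n = 3–6.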

Jejunum [11] = test: Apparent hydrolytic clearance in Wistar rat jejunum at 100 uM at pH 6.4 by in-situ single-pass perfusion method; format: ADME, tissue-based; conditions: in vivo, pH 6.4, 100 µM
Outline: (§3)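 Rats fasted 18–24 h, anesthetized with intraperitoneal pentobarbital. Isolated cannulated jejunal segment kept at 37°C in Krebs–Henseleit buffer with 3% BSA and 10 mM glucose. Vascular perfusion with Krebs–Henseleit (pH 7.4) at 2.5 ml/min. Lumen perfused at 0.2 ml/min with phosphate buffer (pH 5.4, 6.4 or 7.4) containing 100 µM drug plus FD-4. Luminal and vascular samples assayed by HPLC (UV 258 nm). Parameters normalized to 10 cm intestine. Mean ± S.D., n = 3–6.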

[12] = Permeability in Wistar rat jejunum pre-perfused with 400 uM CES inhibitor BNPP at 100 uM at pH 6.4 by in-situ single-pass perfusion method; format: ADME, tissue-based; conditions: other: in-situ single-pass perfusion of the jejunum, pH 6.4, with BNPP (CES inhibitor) 400 uM, read-out: Peff (converted)
Outline: (§4)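 Fasted, pentobarbital-anesthetized rats. Jejunum pre-perfused with BNPP (400 µM) for 40 min to inhibit CES. Lumen then perfused at 0.2 ml/min with 100 μM drug in phosphate buffer (pH 5.4 or 6.4). Vascular side received Krebs–Henseleit buffer (pH 7.4) at 2.5 ml/min. Luminal drug quantified by HPLC; Peff normalized to 10 cm segment; mean ± S.D., n = 3.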

Jejunum [13] = test: Intracellular drug level in Wistar rat jejunum assessed as temocaprilat level pre-perfused with 400 uM CES inhibitor BNPP at 100 uM at pH 6.4 by in-situ single-pass perfusion method; format: ADME, tissue-based; conditions: in vivo, pH 6.4, 100 µM; outline: as §2
Jejunum [14] = test: Intracellular drug level in Wistar rat jejunum at 100 uM at pH 7.4 by in-situ single-pass perfusion method; format: ADME, tissue-based; conditions: in vivo, pH 7.4, 100 µM; outline: as §3
Jejunum [15] = test: Drug hydrolysis in intact Wistar rat jejunum mucosal homogenate at 500 uM assessed per mg protein; format: ADME, tissue-based; conditions: tissue homogenate; outline: as §1
[16] = Drug hydrolysis in perfused Wistar rat jejunal S9 fraction at 500 uM assessed per mg protein; format: ADME, Jejunum; conditions: s9, 500 µM; outline: as §1
[17] = Ratio of Vmax to Km for drug jejunal in Wistar rat jejunal S9 fraction assessed per mg protein
[18] = Permeability in Wistar rat jejunum pre-perfused with 400 uM CES inhibitor BNPP at 100 uM at pH 5.4 by in-situ single-pass perfusion method; format: ADME, tissue-based; conditions: other: in-situ single-pass perfusion of the jejunum, pH 5.4, with BNPP (CES inhibitor) 400 uM, read-out: Peff (converted); outline: as §4
Jejunum [19] = test: Intracellular drug level in Wistar rat jejunum treated with Temocaprilat at 100 uM at pH 7.4 by in-situ single-pass perfusion method; format: ADME, tissue-based; conditions: in vivo, pH 7.4, 100 µM
Jejunum [20] = test: Drug uptake in Wistar rat jejunum pre-perfused with 400 uM CES inhibitor BNPP assessed as rate of temocaprilat disappearance at 100 uM at pH 5.4 by in-situ single-pass perfusion method; format: ADME, tissue-based; conditions: in vivo, pH 5.4, 100 µM; outline: as §2
[21] = Drug hydrolysis in Wistar rat jejunal S9 fraction assessed as rate of hydrolysis per mg protein; format: ADME, Jejunum
Outline: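 Duodenal or jejunal mucosa from fasted rats homogenized in 50 mM HEPES (pH 7.4) with 1.15% KCl; S9 is the 9000 g supernatant. S9 pre-incubated 5 min at 37°C, then drug added at 10–500 µM final (1% DMSO). Run for 20 min, stopped with acetonitrile, temocaprilat formed measured by HPLC. Km and Vmax from Michaelis–Menten nonlinear fit. Inhibitor (1 mM BNPP) pre-incubated 5 min. Results as % of control.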

[22] = Partition coefficient, log P between n-octanol and phosphate buffer at pH 7.4; format: physicochemical
[23] = Drug hydrolysis in intact Wistar rat jejunal S9 fraction at 500 uM assessed per mg protein in presence of 1000 uM CES inhibitor BNPP; format: ADME, Jejunum; conditions: s9, 500 µM; outline: as §1
Jejunum [24] = test: Drug hydrolysis in perfused Wistar rat jejunum mucosal homogenate at 500 uM assessed per mg protein in presence of 400 uM CES inhibitor BNPP; format: ADME, tissue-based; conditions: tissue homogenate; outline: as §1
Jejunum [25] = test: Drug uptake in Wistar rat jejunum pre-perfused with 400 uM CES inhibitor BNPP assessed as rate of drug appearance at 100 uM at pH 6.4 by in-situ single-pass perfusion method; format: ADME, tissue-based; conditions: in vivo, pH 6.4, 100 µM; outline: as §2
Jejunum [26] = test: Apparent absorption clearance in Wistar rat jejunum at 100 uM at pH 5.4 by in-situ single-pass perfusion method; format: ADME, tissue-based; conditions: in vivo, pH 5.4, 100 µM; outline: as §3
Jejunum [27] = test: Apparent hydrolytic clearance in Wistar rat jejunum at 100 uM at pH 7.4 by in-situ single-pass perfusion method; format: ADME, tissue-based; conditions: in vivo; outline: as §3

Question: For CCOC(=O)[C@H](CCc1ccccc1)N[C@H]1CS[C@H](c2cccs2)CN(CC(=O)O)C1=O [TEMOCAPRIL], which Drug uptake (Jejunum [1]) is on record?
Answer: Its Drug uptake is 18.1 nmol/g.

Question: What about the Vmax/Km [2] of the same compound?
Answer: The Vmax/Km was 109 µL/min.

Question: What about the Drug degradation [3] of the same compound?
Answer: The Drug degradation was 0.625 nmol/min.

Question: And the Drug uptake (Jejunum [4])?
Answer: The Drug uptake was 17 nmol/g.

Question: What about the Drug degradation (Jejunum [5]) of the same compound?
Answer: Its Drug degradation is 2.23 nmol/min.

Question: What about the CL (Jejunum [6]) of the same compound?
Answer: The CL was 1.01 nmol/min.

Question: What about the CL (Jejunum [7]) of the same compound?
Answer: Its CL is 24.9 µL/min.

Question: What about the “CL(app)” value (Jejunum [8]) of the same compound?
Answer: Its value is 7.64 µL/min.

Question: What about the CL (Jejunum [9]) of the same compound?
Answer: Its CL is 0.862 nmol/min.

Question: What about the Papp at 100 µM [10] of the same compound?
Answer: Its Papp at 100 µM is 54.2 ×10⁻⁶ cm/s.

Question: And the CL (Jejunum [11])?
Answer: The CL was 35.4 µL/min.

Question: What about the Papp at 100 µM [12] of the same compound?
Answer: The Papp at 100 µM was 38.7 ×10⁻⁶ cm/s.

Question: And the Drug uptake (Jejunum [13])?
Answer: Its Drug uptake is 14.6 nmol/g.

Question: And the Drug uptake (Jejunum [14])?
Answer: The Drug uptake was 1.02 nmol/g.

Question: And the Drug degradation (Jejunum [15])?
Answer: Its Drug degradation is 4.17 nmol/min.

Question: And the Drug degradation [16]?
Answer: The Drug degradation was 4.28 nmol/min.

Question: What about the Vmax/Km [17] of the same compound?
Answer: The Vmax/Km was 108 µL/min.

Question: What about the Papp at 100 µM [18] of the same compound?
Answer: Its Papp at 100 µM is 49.8 ×10⁻⁶ cm/s.

Question: And the Drug uptake (Jejunum [19])?
Answer: The Drug uptake was 17.6 nmol/g.

Question: What about the CL (Jejunum [20]) of the same compound?
Answer: Its CL is 1.01 nmol/min.

Question: And the Vmax [21]?
Answer: Its Vmax is 5.11 nmol/min/mg.

Question: And the logD [22]?
Answer: The logD was 0.1.

Question: And the Drug degradation [23]?
Answer: The Drug degradation was 0.488 nmol/min.

Question: And the Drug degradation (Jejunum [24])?
Answer: The Drug degradation was 2.05 nmol/min.

Question: And the CL (Jejunum [25])?
Answer: The CL was 0.696 nmol/min.

Question: And the “CL(app)” value (Jejunum [26])?
Answer: The value was 3.59 µL/min.

Question: What about the CL (Jejunum [27]) of the same compound?
Answer: Its CL is 43.2 µL/min.
